Experimental data from ChEMBL document CHEMBL1126940, “Synthesis and dopamine receptor modulating activity of lactam conformationally constrained analogues of Pro-Leu-Gly-NH2” (J Med Chem, 1993).
Residues, ends and D or L forms follow the SMILES beside them.

Columns and labels:
[1] = target: T1, Dopamine receptor (Bos taurus) (UniProt Q95136+P20288); experiment: In vitro ability to enhance the binding of [3H]ADTN to dopamine receptor obtained from bovine caudate membranes at a concentration of 10E-4 M
Procedure, shortened: (§1)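 Striatal synaptosomal membranes from bovine caudate incubated with [3H]ADTN with or without (control) peptide at 10^-12–10^-4 M, in triplicate, 37°C for 10 min, no preincubation; filtered, filters counted by liquid scintillation. Nonspecific binding defined with 10 μM (+)-butaclamol. Result expressed as percent enhancement over control; average ± SEM of three or four experiments; unpaired t-test on dpm.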

[2] = target: T1, Dopamine receptor (Bos taurus); experiment: In vitro ability to enhance the binding of [3H]ADTN to dopamine receptor obtained from bovine caudate membranes at a concentration of 10E-5 M; procedure, shortened: as §1
[3] = target: T1, Dopamine receptor (Bos taurus); experiment: In vitro ability to enhance the binding of [3H]ADTN to dopamine receptor obtained from bovine caudate membranes at a concentration of 10E-6 M; procedure, shortened: as §1
[4] = target: T1, Dopamine receptor (Bos taurus); experiment: In vitro ability to enhance the binding of [3H]ADTN to dopamine receptor obtained from bovine caudate membranes at a concentration of 10E-12 M; procedure, shortened: as §1
[5] = target: T1, Dopamine receptor (Bos taurus); experiment: In vitro ability to enhance the binding of [3H]-ADTN to dopamine receptor obtained from bovine caudate membranes at a concentration of 10E-11 M; procedure, shortened: as §1
[6] = target: T1, Dopamine receptor (Bos taurus); experiment: In vitro ability to enhance the binding of [3H]-ADTN to dopamine receptor obtained from bovine caudate membranes at a concentration of 10E-7 M; procedure, shortened: as §1
[7] = target: T1, Dopamine receptor (Bos taurus); experiment: In vitro ability to enhance the binding of [3H]ADTN to dopamine receptor obtained from bovine caudate membranes at a concentration of 10E-8 M; procedure, shortened: as §1
[8] = target: T1, Dopamine receptor (Bos taurus); experiment: In vitro ability to enhance the binding of [3H]ADTN to dopamine receptor obtained from bovine caudate membranes at a concentration of 10E-10 M; procedure, shortened: as §1
[9] = target: T1, Dopamine receptor (Bos taurus); experiment: In vitro ability to enhance the binding of [3H]ADTN to dopamine receptor obtained from bovine caudate membranes at a concentration of 10E-9 M; procedure, shortened: as §1

Increase [1] [%]	Increase [2] [%]	Increase [3] [%]	Increase [4] [%]	Increase [5] [%]	Increase [6] [%]	Increase [7] [%]	Increase [8] [%]	Increase [9] [%]	Structure (SMILES)
7	37	54	2	2	30	14	2.5	6.8	NC(=O)CN1OC[C@H](NC(=O)C2CCCN2)C1=O (some centres not stated)
	18	43	2	4	16	11	3	4	NC(=O)CN1CCC[C@@H](NC(=O)C2CCCN2)C1=O (some centres not stated)
13	33	38	4	5.5	42	13.5	3.3	4.6	NC(=O)CN1C(=O)C[C@H](NC(=O)C2CCCN2)C1=O (some centres not stated)
17	27	61		8	38	35	15	30	NC(=O)CN1CCCC[C@@H](NC(=O)C2CCCN2)C1=O (some centres not stated)
		27							CC(C)C[C@H](NC(=O)[C@@H]1CCCN1)C(=O)NCC(N)=O (H-Pro-Leu-Gly-NH2)
9.5	22	27	1.5		8	5	2.5	3.9	NC(=O)CN1C[C@H](NC(=O)C2CCCN2)C1=O (some centres not stated)

Structure (SMILES)	Increase [1] [%]	Increase [2] [%]	Increase [3] [%]	Increase [4] [%]	Increase [5] [%]	Increase [6] [%]	Increase [7] [%]	Increase [8] [%]	Increase [9] [%]
NC(=O)CN1CC[C@H](NC(=O)C2CCCN2)C1=O (some centres not stated)	1.4	1.6	2.8	2.2	12	5.6	9.2	24.4	23
